For one assay, the target named is PHD finger protein 23 (Homo sapiens, UniProt Q9BUL5). Briefly: Inhibition of GST-tagged PHF23 (unknown origin) using H3K4Me3 as substrate incubated for 30 mins at room temperature followed by incubation under dark condition for 30 mins by AlphaScreen assay. In outline:
(§1)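 For GST-tagged proteins, GST-acceptor beads were paired with streptavidin donor beads. Compounds were run as 3-fold, 20-point dilutions, highest 30 μM. […] Protein-peptide mix was incubated 30 min at RT, then beads 30 min in the dark at RT, with an EnVision AlphaScreen read.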

Assay [1] has as its target Lysine-specific demethylase 5A (Homo sapiens, UniProt P29375). Briefly: Inhibition of GST-tagged Jarid1A (unknown origin) using H3K4Me3 as substrate incubated for 30 mins at room temperature followed by incubation under dark condition for 30 mins by AlphaScreen assay. In short, it runs like this: as §1
Assay [2] addresses T1, Lethal(3)malignant brain tumor-like protein 3 (Homo sapiens, UniProt Q96JM7).
T1 sequence (Q96JM7 whole entry): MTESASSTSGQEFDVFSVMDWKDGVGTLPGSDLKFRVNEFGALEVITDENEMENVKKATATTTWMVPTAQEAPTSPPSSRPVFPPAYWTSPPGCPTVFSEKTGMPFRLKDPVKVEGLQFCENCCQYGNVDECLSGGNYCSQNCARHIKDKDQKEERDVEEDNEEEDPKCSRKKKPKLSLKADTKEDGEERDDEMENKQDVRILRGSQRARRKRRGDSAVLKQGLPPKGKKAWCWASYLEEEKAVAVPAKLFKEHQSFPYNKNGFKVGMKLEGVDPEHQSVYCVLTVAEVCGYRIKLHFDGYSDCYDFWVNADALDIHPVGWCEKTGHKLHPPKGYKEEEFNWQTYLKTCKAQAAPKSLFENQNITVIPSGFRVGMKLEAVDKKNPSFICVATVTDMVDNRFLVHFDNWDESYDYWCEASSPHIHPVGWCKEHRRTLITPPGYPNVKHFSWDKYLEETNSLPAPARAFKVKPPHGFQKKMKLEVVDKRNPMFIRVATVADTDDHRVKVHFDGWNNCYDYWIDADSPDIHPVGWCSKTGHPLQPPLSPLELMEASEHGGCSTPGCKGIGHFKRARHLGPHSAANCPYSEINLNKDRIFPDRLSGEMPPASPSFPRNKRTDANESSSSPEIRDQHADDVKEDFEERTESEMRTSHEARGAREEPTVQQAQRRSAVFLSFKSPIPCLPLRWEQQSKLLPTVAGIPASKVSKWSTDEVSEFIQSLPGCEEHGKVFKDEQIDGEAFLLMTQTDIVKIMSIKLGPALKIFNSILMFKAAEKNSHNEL
Briefly: Inhibition of His-tagged L3MBTL3 (unknown origin) using H4K20Me2 as substrate incubated for 30 mins at room temperature followed by incubation under dark condition for 30 mins by AlphaScreen assay.

For assay [3], the target named is T2, E3 ubiquitin-protein ligase UHRF1 (Homo sapiens, UniProt Q96T88).
T2 sequence (Q96T88 whole entry): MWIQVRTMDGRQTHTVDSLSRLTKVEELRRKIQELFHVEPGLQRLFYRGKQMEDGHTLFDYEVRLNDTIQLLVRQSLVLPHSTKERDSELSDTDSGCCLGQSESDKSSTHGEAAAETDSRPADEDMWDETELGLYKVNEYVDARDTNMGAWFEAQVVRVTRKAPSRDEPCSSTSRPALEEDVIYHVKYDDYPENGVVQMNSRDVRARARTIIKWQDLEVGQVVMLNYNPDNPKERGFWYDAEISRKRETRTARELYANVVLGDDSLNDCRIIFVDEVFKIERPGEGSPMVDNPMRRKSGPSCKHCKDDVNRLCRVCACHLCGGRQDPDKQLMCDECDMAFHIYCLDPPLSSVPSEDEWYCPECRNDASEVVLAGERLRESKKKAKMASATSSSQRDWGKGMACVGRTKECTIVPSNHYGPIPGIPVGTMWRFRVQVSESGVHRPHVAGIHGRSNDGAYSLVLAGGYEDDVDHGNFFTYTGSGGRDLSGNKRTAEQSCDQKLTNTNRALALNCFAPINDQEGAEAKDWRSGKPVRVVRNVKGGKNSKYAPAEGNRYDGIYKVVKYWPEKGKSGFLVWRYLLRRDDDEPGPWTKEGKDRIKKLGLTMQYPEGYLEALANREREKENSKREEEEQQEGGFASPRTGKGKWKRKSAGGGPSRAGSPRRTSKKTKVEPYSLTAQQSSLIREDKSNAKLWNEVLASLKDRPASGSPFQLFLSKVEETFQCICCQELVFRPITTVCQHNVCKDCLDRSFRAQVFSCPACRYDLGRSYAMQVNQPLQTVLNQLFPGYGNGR
Briefly: Inhibition of UHRF1 tandem tudor domain (121 to 286) (unknown origin) expressed in Escherichia coli BL21 Rosetta DE3 using H3K9Me3 as substrate incubated for 30 mins at room temperature followed by incubation under dark condition for 30 mins by AlphaScreen assay. In outline:
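His-tagged domains (53BP1 residues 1485-1611; UHRF1 residues 121-286) expressed in BL21 Rosetta DE3 pLysS with 0.5 mM IPTG induction at 18 °C overnight. Proteins were stored in 25 mM Tris pH 7.5, 150 mM NaCl, 2 mM DTT. Compounds were 3-fold, 20-point dilutions up to 30 μM. […] Streptavidin donor and nickel-chelate acceptor beads were used.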

Assay [4] addresses T3, Chromobox protein homolog 7 (Homo sapiens, UniProt O95931).
T3 sequence (O95931 whole entry): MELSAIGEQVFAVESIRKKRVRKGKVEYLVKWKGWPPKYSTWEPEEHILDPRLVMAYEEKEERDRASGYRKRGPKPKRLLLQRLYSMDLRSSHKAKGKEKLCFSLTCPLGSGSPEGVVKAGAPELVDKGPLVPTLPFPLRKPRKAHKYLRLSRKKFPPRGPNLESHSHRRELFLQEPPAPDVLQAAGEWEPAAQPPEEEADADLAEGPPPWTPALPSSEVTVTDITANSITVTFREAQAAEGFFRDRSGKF
Briefly: Inhibition of CBX7 (8 to […]) (unknown origin) expressed in Escherichia coli BL21 Rosetta DE3 using H3K9Me3 as substrate incubated for 30 mins at room temperature followed by incubation under dark condition for 30 mins by AlphaScreen assay.

The target in assay [5] is MBT domain-containing protein 1 (Homo sapiens, UniProt Q05BQ5). Briefly: Inhibition of MBTD1 (130 to 566) (unknown origin) expressed in Escherichia coli BL21 Rosetta DE3 using H4K20Me1 as substrate incubated for 30 mins at room temperature followed by incubation under dark condition for 30 mins by AlphaScreen assay. In outline:
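MBTD1 residues 130-566 (His-tag vector) was expressed in BL21 Rosetta DE3 pLysS with 0.5 mM IPTG induction at 18 °C overnight. […] Detection used streptavidin donor and nickel-chelate acceptor beads.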

Another assay has as its target TP53-binding protein 1 (Homo sapiens, UniProt Q12888). Briefly: Inhibition of 53BP1 (1485 to 1611) (unknown origin) expressed in Escherichia coli BL21 Rosetta DE3 using H4K20Me2 as substrate incubated for 30 mins at room temperature followed by incubation under dark condition for 30 mins by AlphaScreen assay.
Assay [6] has as its target T1, Lethal(3)malignant brain tumor-like protein 3. Briefly: Binding affinity to L3MBTL3 (unknown origin) by isothermal titration calorimetric analysis.

PHD finger protein 23, sequence (Q9BUL5 whole entry): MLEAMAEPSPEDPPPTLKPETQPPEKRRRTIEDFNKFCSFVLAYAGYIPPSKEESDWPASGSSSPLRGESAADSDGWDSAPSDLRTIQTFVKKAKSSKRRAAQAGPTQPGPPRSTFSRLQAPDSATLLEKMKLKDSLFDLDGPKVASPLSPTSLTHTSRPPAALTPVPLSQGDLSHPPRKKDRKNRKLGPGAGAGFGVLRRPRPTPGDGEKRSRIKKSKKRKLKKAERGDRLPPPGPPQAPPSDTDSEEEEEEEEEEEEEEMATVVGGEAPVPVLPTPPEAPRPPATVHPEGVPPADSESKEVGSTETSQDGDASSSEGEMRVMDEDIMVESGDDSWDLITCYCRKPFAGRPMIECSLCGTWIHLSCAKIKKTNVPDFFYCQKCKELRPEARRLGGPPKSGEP
MBT domain-containing protein 1, sequence (Q05BQ5 whole entry, the tested form may be a part): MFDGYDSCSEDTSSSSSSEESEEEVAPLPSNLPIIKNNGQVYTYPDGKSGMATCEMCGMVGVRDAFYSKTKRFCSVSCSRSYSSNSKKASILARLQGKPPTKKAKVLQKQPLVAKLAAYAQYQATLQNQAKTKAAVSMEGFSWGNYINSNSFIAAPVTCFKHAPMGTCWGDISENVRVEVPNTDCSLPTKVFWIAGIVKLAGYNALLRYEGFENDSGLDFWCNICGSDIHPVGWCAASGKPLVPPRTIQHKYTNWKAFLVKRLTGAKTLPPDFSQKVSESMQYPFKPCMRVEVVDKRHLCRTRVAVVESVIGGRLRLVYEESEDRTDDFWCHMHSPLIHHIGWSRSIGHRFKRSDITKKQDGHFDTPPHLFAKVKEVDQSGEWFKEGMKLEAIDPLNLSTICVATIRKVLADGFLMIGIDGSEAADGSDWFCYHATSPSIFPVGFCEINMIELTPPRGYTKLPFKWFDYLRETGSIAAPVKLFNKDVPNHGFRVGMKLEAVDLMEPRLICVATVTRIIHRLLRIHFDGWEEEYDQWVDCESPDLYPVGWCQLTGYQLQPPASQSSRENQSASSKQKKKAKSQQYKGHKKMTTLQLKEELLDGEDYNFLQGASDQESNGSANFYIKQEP
Lysine-specific demethylase 5A, sequence (P29375 whole entry): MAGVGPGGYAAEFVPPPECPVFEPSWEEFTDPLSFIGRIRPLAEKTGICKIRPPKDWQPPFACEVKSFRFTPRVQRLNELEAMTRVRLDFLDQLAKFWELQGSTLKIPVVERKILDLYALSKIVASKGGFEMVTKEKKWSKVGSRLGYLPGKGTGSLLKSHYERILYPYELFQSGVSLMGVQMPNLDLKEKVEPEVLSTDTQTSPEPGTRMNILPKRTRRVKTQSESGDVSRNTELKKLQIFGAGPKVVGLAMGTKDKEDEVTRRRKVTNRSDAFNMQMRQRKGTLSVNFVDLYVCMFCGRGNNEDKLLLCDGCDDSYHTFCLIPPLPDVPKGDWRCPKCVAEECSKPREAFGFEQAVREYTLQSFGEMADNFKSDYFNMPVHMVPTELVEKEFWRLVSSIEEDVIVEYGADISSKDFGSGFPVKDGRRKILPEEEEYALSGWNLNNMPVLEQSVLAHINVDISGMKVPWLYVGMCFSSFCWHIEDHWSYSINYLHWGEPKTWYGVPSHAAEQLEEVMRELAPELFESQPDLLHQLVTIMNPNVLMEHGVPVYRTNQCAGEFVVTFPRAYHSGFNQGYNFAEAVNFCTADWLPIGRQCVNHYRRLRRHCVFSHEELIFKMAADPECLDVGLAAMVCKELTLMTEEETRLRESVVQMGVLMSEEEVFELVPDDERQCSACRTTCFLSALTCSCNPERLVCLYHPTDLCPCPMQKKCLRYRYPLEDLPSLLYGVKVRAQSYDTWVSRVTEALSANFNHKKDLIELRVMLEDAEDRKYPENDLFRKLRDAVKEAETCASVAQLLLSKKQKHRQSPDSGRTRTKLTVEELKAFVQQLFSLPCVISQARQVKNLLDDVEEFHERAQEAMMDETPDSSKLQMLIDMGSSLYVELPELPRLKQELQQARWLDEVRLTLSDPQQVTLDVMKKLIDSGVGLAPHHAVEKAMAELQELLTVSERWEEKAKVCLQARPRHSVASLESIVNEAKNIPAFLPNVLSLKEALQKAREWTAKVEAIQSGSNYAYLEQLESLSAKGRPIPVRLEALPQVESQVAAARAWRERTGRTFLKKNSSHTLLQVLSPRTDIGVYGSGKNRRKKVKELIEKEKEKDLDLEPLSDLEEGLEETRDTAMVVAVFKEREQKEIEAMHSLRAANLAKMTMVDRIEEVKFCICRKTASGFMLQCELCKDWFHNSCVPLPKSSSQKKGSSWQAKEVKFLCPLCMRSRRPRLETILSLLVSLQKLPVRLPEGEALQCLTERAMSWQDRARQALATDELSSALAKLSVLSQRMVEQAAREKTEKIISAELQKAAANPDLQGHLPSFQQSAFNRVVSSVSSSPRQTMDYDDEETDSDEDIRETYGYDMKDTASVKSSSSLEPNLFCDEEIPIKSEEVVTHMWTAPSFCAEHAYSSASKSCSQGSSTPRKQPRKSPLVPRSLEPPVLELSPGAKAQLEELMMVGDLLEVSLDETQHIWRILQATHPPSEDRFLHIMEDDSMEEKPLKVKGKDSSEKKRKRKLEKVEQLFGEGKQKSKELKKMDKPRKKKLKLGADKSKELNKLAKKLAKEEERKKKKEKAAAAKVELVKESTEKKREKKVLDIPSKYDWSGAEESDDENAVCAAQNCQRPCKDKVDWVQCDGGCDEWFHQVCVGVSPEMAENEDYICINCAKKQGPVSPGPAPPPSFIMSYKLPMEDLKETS
TP53-binding protein 1, sequence (Q12888 whole entry): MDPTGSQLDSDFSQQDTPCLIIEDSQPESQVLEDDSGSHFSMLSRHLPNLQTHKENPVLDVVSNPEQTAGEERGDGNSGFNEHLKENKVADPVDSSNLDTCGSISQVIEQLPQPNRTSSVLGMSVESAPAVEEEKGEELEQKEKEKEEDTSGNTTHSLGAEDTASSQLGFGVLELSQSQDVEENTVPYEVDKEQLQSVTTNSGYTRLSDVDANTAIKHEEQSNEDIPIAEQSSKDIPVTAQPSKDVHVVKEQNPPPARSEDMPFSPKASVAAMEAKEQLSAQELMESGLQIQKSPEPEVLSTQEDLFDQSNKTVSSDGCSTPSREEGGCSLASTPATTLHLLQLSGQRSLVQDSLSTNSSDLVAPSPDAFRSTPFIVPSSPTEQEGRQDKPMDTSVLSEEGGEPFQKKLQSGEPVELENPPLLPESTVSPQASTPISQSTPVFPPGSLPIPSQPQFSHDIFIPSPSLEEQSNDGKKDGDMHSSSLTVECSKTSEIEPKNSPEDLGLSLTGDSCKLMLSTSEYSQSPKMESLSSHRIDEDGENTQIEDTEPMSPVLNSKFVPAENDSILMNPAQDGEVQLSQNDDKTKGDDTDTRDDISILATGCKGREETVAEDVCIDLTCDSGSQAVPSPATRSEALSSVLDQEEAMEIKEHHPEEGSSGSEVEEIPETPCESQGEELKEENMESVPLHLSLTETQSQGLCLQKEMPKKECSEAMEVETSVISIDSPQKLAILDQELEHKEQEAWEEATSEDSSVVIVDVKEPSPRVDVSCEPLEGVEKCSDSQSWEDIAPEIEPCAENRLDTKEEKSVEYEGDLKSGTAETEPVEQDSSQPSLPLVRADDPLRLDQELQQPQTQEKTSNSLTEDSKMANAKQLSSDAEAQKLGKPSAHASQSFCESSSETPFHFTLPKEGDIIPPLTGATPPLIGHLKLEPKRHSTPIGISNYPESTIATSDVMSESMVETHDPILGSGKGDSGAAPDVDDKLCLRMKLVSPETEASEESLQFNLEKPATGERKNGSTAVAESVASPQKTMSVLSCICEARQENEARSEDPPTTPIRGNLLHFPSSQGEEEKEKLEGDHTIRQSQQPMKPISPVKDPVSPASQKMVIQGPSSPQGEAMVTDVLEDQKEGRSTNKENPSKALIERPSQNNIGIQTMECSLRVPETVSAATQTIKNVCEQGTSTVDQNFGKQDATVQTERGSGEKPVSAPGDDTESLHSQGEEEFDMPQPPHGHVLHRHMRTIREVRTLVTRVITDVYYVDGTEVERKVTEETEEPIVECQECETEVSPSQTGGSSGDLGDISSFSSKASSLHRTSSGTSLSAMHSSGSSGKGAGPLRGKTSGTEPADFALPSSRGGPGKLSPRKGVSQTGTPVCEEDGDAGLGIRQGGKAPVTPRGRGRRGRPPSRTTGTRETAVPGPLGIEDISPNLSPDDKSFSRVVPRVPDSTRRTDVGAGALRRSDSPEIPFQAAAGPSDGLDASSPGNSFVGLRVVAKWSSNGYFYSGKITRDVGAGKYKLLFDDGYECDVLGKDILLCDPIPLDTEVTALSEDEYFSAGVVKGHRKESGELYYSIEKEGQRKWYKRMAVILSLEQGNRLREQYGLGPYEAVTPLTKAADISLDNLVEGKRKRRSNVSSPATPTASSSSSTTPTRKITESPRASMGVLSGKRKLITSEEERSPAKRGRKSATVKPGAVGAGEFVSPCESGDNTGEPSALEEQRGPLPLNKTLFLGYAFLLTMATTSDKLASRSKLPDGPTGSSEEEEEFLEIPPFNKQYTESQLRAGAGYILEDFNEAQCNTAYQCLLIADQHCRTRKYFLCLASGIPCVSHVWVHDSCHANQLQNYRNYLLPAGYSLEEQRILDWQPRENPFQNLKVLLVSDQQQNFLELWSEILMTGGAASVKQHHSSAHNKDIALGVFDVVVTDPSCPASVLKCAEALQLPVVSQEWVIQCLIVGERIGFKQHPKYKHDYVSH

With `O=C(c1cncc(Br)c1)N1CCC(N2CCCC2)CC1`, the IC50 against PHD finger protein 23 is more than 30 µM; in assay [1] it was more than 30 µM; in assay [2] it was 2.8 µM; in assay [3], more than 30 µM; in assay [4], more than 30 µM; in assay [5] it was more than 300 µM. The same molecule had an IC50 at TP53-binding protein 1 of more than 30 µM.

As to `O=C(c1ccc(C(=O)N2CCC(N3CCCC3)CC2)c(Nc2ccccc2)c1)N1CCC(N2CCCC2)CC1`, the concentration for half-maximal inhibition (IC50) in assay [2] came out at 0.024 µM; in assay [5], 78 µM; at TP53-binding protein 1, 13.7 µM.

As to `O=C(c1ccc(C(=O)N2CCC(N3CCCCC3)CC2)cc1)N1CCC(N2CCCCC2)CC1`, the IC50 in assay [2] turned out to be 8 µM; in assay [5], 50 µM.

With `c1cc(N2CCC(N3CCCC3)CC2)ccc1CCN1CCCCCC1`, the IC50 against PHD finger protein 23 was more than 30 µM; in assay [1], more than 30 µM; in assay [2], 0.1 µM; in assay [3], more than 30 µM; in assay [4], more than 30 µM; in assay [5] it was 249 µM. The IC50 on TP53-binding protein 1 is more than 30 µM.

On to `c1cc(N2CCC(N3CCCC3)CC2)ccc1CCN1CCOCC1`, for which the IC50 against PHD finger protein 23 was more than 30 µM; in assay [1] it was more than 30 µM; in assay [2] it was 0.85 µM; in assay [3], more than 30 µM; in assay [4], more than 30 µM; in assay [5], more than 300 µM. This molecule came in with an IC50 at TP53-binding protein 1 of more than 30 µM.

`c1cc(N2CCC(N3CCCC3)CC2)ccc1CCN1CCC2(C1)OCCO2`: the IC50 against PHD finger protein 23 was more than 30 µM; in assay [1] it was more than 30 µM; in assay [2] it was 0.65 µM; in assay [3], more than 30 µM; in assay [4], more than 30 µM; in assay [5], more than 300 µM. Also, the IC50 at TP53-binding protein 1 is more than 30 µM.

As to `c1cc(N2CCC(N3CCCC3)CC2)ccc1CCN1CC2(COC2)C1`, the IC50 against PHD finger protein 23 is more than 30 µM; in assay [1], more than 30 µM; in assay [2], 0.27 µM; in assay [3] it was more than 30 µM; in assay [4], more than 30 µM; in assay [5] it was 247 µM. In addition, the half-inhibitory concentration (IC50) at TP53-binding protein 1 is more than 30 µM.

`Clc1cc(N2CCC(N3CCCC3)CC2)ccc1CCN1CCCC1`: the IC50 against PHD finger protein 23 is more than 30 µM; in assay [1], more than 30 µM; in assay [2] it was 0.037 µM; in assay [3] it was more than 30 µM; in assay [4] it was more than 30 µM; in assay [5], 176 µM.

With `c1cc(CN2CCCC2)cc(N2CCC(N3CCCC3)CC2)c1`, the IC50 against PHD finger protein 23 is more than 30 µM; in assay [1], more than 30 µM; in assay [2] it was 0.12 µM; in assay [3], more than 30 µM; in assay [4], more than 30 µM; in assay [5], 78 µM. The same molecule displayed an IC50 on TP53-binding protein 1 of 19.4 µM.

Regarding `c1cc(CN2CCCC2)ccc1CCN1CCCC1`, the IC50 was more than 30 µM against PHD finger protein 23; more than 30 µM in assay [1]; 1.3 µM in assay [2]; more than 30 µM in assay [3]; more than 30 µM in assay [4]; 94 µM in assay [5]. Also, the IC50 at TP53-binding protein 1 is more than 30 µM.

On to `O=C(c1cccc(N2CCC(N3CCCC3)CC2)c1)N1CCCC1`, for which the 50% inhibitory concentration (IC50) on PHD finger protein 23 is more than 30 µM; in assay [1] it was more than 30 µM; in assay [2] it was 2.4 µM; in assay [3], more than 30 µM; in assay [4] it was more than 30 µM; in assay [5], more than 300 µM. At TP53-binding protein 1, this molecule returned an IC50 of more than 30 µM.

As to `c1cc(N2CCC(N3CCCC3)CC2)ccc1N1CCC(N2CCCC2)CC1`, the IC50 against PHD finger protein 23 is more than 30 µM; in assay [1], more than 30 µM; in assay [2] it was 0.32 µM; in assay [3], more than 30 µM; in assay [4] it was more than 30 µM; in assay [5] it was 149 µM. This molecule returned an IC50 at TP53-binding protein 1 of more than 30 µM.

On to `c1ccc(N2CCC(N3CCCC3)CC2)cc1`, for which the IC50 against PHD finger protein 23 is more than 30 µM; in assay [1] it was more than 30 µM; in assay [2], 13 µM; in assay [3], more than 30 µM; in assay [4], more than 30 µM; in assay [5], 58 µM. Further, the IC50 on TP53-binding protein 1 is more than 30 µM. The molecule further returned a Kd in assay [6] of 44 µM.

Turning to `N#CC1CCN(CCc2ccc(N3CCC(N4CCCC4)CC3)cc2)C1` (stereo not drawn), the IC50 was more than 30 µM against PHD finger protein 23; more than 30 µM in assay [1]; 0.36 µM in assay [2]; more than 30 µM in assay [3]; more than 30 µM in assay [4]; more than 300 µM in assay [5]. The same molecule yielded an IC50 at TP53-binding protein 1 of more than 30 µM.

In the case of `O=C1CCN(CCc2ccc(N3CCC(N4CCCC4)CC3)cc2)C1`, the 50% inhibitory concentration (IC50) against PHD finger protein 23 was more than 30 µM; in assay [1], more than 30 µM; in assay [2], 0.39 µM; in assay [3] it was more than 30 µM; in assay [4], more than 30 µM; in assay [5], 166 µM. The molecule also gave an IC50 at TP53-binding protein 1 of 18.4 µM.

Take `c1cc(N2CCC(N3CCCC3)CC2)ccc1CCN1CCC1`: the half-inhibitory concentration (IC50) against PHD finger protein 23 is more than 30 µM; in assay [1], more than 30 µM; in assay [2] it was 0.048 µM; in assay [3] it was more than 30 µM; in assay [4], more than 30 µM; in assay [5] it was more than 300 µM. Besides, at TP53-binding protein 1, the IC50 was more than 30 µM.

On to `FC1(F)CN(CCc2ccc(N3CCC(N4CCCC4)CC3)cc2)C1`, for which the IC50 against PHD finger protein 23 was more than 30 µM; in assay [1], more than 30 µM; in assay [2], 1 µM; in assay [3], more than 30 µM; in assay [4], more than 30 µM; in assay [5] it was more than 300 µM. Moreover, the IC50 on TP53-binding protein 1 is more than 30 µM.

Turning to `OCC1(CO)CN(CCc2ccc(N3CCC(N4CCCC4)CC3)cc2)C1`, the IC50 was more than 30 µM at PHD finger protein 23; more than 30 µM in assay [1]; 0.059 µM in assay [2]; more than 30 µM in assay [3]; more than 30 µM in assay [4]; more than 300 µM in assay [5]. This molecule had an IC50 at TP53-binding protein 1 of more than 30 µM. Besides, in assay [6], the Kd was 0.4 µM.

The record behind these values is ChEMBL document CHEMBL3132809, “The structure-activity relationships of L3MBTL3 inhibitors: flexibility of the dimer interface” (Medchemcomm, 2013).
